Compound activity (PubChem BioAssay)
DSG3 Ab inh – inhibitors of pemphigus antibody binding to human desmoglein-3 | DSG3-coupled beads, scFv-anti-DSG3-GFP binding, flow cytometry; stronger effect = lower value | 310,000 tested, 0.48% active | P32926 | binding (percent of control), % at 10 µM;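 active means binding more than 3 SD below its plate's average and above zero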;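 further: hits lower antibody fragment binding to DSG3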
SUMO1-SIM PPI – alters human SUMO1 binding to SIM partners. SUMO1 binding to a labelled peptide, TR-FRET, 1 h. 360,000 tested, 0.33% active. inhibition, % at 20 µM. P63165; in the data active means inhibition above about 37%
Target sequence (P63165 whole entry, looked up): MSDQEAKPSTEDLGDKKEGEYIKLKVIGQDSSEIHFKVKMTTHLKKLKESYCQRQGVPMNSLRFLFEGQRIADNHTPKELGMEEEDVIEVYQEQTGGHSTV
STEP inh – inhibitors of human striatal-enriched phosphatase STEP; recombinant STEP, OMFP fluorogenic substrate, fluorescence; inhibition, % at 20 µM; 360,000 tested, 0.25% active; AID 588621;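 active means inhibition at 20 µM, scaled per plate between control wells, above about 37%, limit read from the data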;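 further: 0% = DMSO with enzyme and substrate and 100% = substrate only without enzyme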
Target sequence (P54829 whole entry, looked up): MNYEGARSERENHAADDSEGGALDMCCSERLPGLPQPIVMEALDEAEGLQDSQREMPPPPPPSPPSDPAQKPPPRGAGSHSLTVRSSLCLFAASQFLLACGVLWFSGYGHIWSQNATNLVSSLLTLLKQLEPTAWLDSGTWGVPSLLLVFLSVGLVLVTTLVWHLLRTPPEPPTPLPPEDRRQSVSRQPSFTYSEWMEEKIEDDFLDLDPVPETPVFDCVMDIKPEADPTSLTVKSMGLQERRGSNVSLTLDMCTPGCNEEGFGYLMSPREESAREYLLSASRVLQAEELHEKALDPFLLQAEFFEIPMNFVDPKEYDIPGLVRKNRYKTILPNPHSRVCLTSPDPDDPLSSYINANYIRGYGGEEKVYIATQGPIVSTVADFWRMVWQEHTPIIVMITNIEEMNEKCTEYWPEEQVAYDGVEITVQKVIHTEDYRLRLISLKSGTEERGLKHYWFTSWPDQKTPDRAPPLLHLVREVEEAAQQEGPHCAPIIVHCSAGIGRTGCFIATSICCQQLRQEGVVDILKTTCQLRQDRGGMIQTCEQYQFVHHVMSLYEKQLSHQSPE
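Test system: STEP tyrosine phosphatase / Reagent: OMFP at 25 µM / Doses: 20 µM, 1% DMSO / Read-out: percent inhibition scaled to no-enzyme and uninhibited-enzyme controls, plate-pattern corrected / Detection: FITC-channel fluorescence of OMFP product / Medium: Bis-Tris buffer pH 6.0, 2.5 mM DTT, 0.005% Tween 20 / Schedule: 20 min at room temperature, dark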
LMPTP block – LMPTP (human) inhibition | 360,000 tested, 0.22% active | P24666 | AID 651560 | inhibition, % at 20 µM | recombinant LMPTP-A, OMFP fluorogenic substrate, fluorescence intensity;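 active means compounds that cut the enzyme signal by at least half of the control window in the single-dose screen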;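 further: plate controls were DMSO wells with enzyme plus substrate for no effect and substrate without enzyme for full effect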
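Assay system: LMPTP-A, protein tyrosine phosphatase of low molecular weight / Medium: pH 6.0 Bis-Tris buffer with DTT and Triton X-100 / Schedule: 50 min enzyme reaction at room temperature, protected from light / Measured by: endpoint fluorescence intensity from OMFP dephosphorylation / Read-out basis: % inhibition relative to no-enzyme and uninhibited control wells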
Scp1 inh – Scp-1 (human) phosphatase inhibition; Q9GZU7; Recombinant Scp1, phosphopeptide, malachite green phosphate absorbance; inhibition, % at 20 µM; 340,000 tested, 0.88% active;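 active means inhibition above about 50% at 20 µM, limit read from the data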;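 further: plate controls were DMSO wells with enzyme for no effect and wells lacking enzyme for full effect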
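Times: enzyme reaction 45 min at room temperature, colour 5 min, stabilisation 30 min. Material: SCP-1 catalytic fragment, aa 76-261. Medium: Acidic Tris acetate buffer with magnesium and detergent. Signal: colorimetric free-phosphate detection, absorbance 630 nm. Read-out basis: % inhibition of SCP-1 phosphate liberation. Reagent: Phosphorylated 17-residue peptide substrate.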
Scp-1 conf – confirmation of human Scp-1 phosphatase inhibitors; shares compounds with Scp1 inh; recombinant SCP-1 catalytic domain, phosphate release, malachite green absorbance; inhibition, % at 20 µM; 2,500 tested, 61% active;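 further: plate controls were DMSO with enzyme for no effect and buffer wells lacking enzyme for full effect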
MG interference – interferes with malachite green readout, flagging false Scp-1 hits; Colorimetric interference counterscreen, malachite green absorbance 630 nm; 2,500 tested, under 10 active; apparent inhibition (interference), % at 20 µM; shares compounds with Scp1 inh; AID 540313;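 further: compounds added after enzyme reaction finished so only phosphate colour detection is probed; plate controls were DMSO wells with completed Scp-1 reaction for no effect and substrate wells lacking enzyme for full effect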
Scp-1 Tm shift – binds human Scp-1, shifting its melting temperature | thermal shift relative to vanadate control, % at 40 µM | 1,500 tested, 25% active | Recombinant SCP1, Sypro Orange thermal shift Tm | shares compounds with Scp1 inh;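 active means substances whose mean melting-temperature shift, as a percentage of the reference inhibitor's shift, reaches about 5.3%, limit read from the data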;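 further: 0% = Tm of DMSO wells and 100% = Tm with sodium orthovanadate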
STEP conf – STEP (human) phosphatase inhibition, single concentration confirmation; 520 tested, 32% active; recombinant STEP, OMFP fluorogenic substrate, fluorescence; inhibition, % at 20 µM; shares compounds with STEP inh; call rule not given here;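 further: 0% = enzyme with substrate plus DMSO and 100% = substrate without enzyme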
An asterisk follows results filed as active. Hits are enriched below; roughly 1.7% of the tested compounds scored in any of these assays.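 How the source made its calls, unless noted: active means inhibition of at least 30% at 20 µM; inactive means the rest.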

What do the screens show for `COc1cc(C)c(NC(=S)Nc2cccc(Cl)c2C)cc1OC`?
DSG3 Ab inh: 101.2; SUMO1-SIM PPI: -2.0; STEP inh: 48.2*; LMPTP block: -1.4; Scp1 inh: -2.4; STEP conf: 3.1

How did Cc1cc(C)cc(C(=O)NC(CC(N)=O)c2ccc(NC3CCCCC3)c([N+](=O)[O-])c2)c1 (stereo not given) do in these assays?
DSG3 Ab inh: 105.5; SUMO1-SIM PPI: -4.7; STEP inh: 2.7; LMPTP block: -0.7; Scp1 inh: -0.2

How did CC(=O)C1=CCC(c2ccccc2)N(Cc2ccccc2)C1 (stereo not given) do in these assays?
SUMO1-SIM PPI: 2.4; LMPTP block: 0.0

What do the screens show for `Cc1ccccc1-n1nc(CSc2nc3ccccc3[nH]2)c(-c2ccccc2)c1N`?
DSG3 Ab inh: 95.2; SUMO1-SIM PPI: 4.8; STEP inh: 58.2*; LMPTP block: 1.2; Scp1 inh: -1.4; STEP conf: 7.2

What do the screens show for `COc1ccc(OCC(=O)Nc2c3c(nn2C(C)(C)C)CSC3)cc1`?
DSG3 Ab inh: 104.7; SUMO1-SIM PPI: -0.2; STEP inh: 0.6; LMPTP block: 1.1; Scp1 inh: -7.4

Results for CSc1ccc(C(=S)N2CCN(Cc3ccccc3)CC2)cc1 ?
DSG3 Ab inh: 88.5; SUMO1-SIM PPI: -2.6; STEP inh: 52.5*; LMPTP block: -0.5; Scp1 inh: -4.6; STEP conf: 24.8

Results for CCOC(=O)c1c(NC(=O)OC)sc(C(=O)N(CC)CC)c1C ?
DSG3 Ab inh: 102.7; SUMO1-SIM PPI: -3.0; STEP inh: 81.8*; LMPTP block: 0.7; Scp1 inh: -3.3; STEP conf: 52.1*

How did CC(OC(=O)c1cccc(S(=O)(=O)Nc2cccc(C(F)(F)F)c2)c1)C(=O)Nc1ccc2c(c1)OCCO2 (stereo not given) do in these assays?
DSG3 Ab inh: 105.0; SUMO1-SIM PPI: 7.4; STEP inh: 60.7*; LMPTP block: 3.4; Scp1 inh: -9.6; STEP conf: 18.8

Results for N#C/C(=C\c1ccc(OC(=O)c2ccc(Cl)s2)cc1)c1nc2ccccc2[nH]1 ?
SUMO1-SIM PPI: 4.3; STEP inh: 71.4*; LMPTP block: 45.9; Scp1 inh: 98.6*; Scp-1 conf: 74.0*; MG interference: -10.1; Scp-1 Tm shift: -3.1; STEP conf: 24.8*

How did CC1CCCN(S(=O)(=O)c2ccc(S(=O)(=O)N3CCCC3)cc2)C1 (stereo not given) do in these assays?
DSG3 Ab inh: 101.1; SUMO1-SIM PPI: 1.4; STEP inh: 5.2; LMPTP block: -2.0; Scp1 inh: -4.7

How did OC(c1ccc(Cl)c(F)c1)c1ncc(-c2ccccc2F)[nH]1 (stereo not given) do in these assays?
SUMO1-SIM PPI: 2.1; STEP inh: -0.3; LMPTP block: 0.5

What do the screens show for `O=C(CC1SC(=O)N(c2ccccc2)C1=O)Nc1ccc(Br)cc1` (stereo not given)?
DSG3 Ab inh: 106.4; SUMO1-SIM PPI: 0.2; STEP inh: 0.1; LMPTP block: 1.5; Scp1 inh: -10.5

What do the screens show for `O=C(NCc1ccco1)c1cc2cc(Br)ccc2o1`?
DSG3 Ab inh: 112.6; SUMO1-SIM PPI: -4.3; STEP inh: 20.0; LMPTP block: 0.2; Scp1 inh: -4.7

Results for CC[C@@]1(C(=O)OC)N[C@H](CN(C)C(=O)COC)[C@@H]2C(=O)N(Cc3ccccc3)C(=O)[C@@H]21 ?
DSG3 Ab inh: 96.3; SUMO1-SIM PPI: 2.2; STEP inh: -0.7; LMPTP block: -2.1; Scp1 inh: -4.2

How did Cc1cccc(N(CC(=O)NCC2CCCO2)C(=O)CNS(=O)(=O)c2ccc(Cl)cc2)c1 (stereo not given) do in these assays?
DSG3 Ab inh: 102.8; SUMO1-SIM PPI: 0.8; STEP inh: -2.9; LMPTP block: -1.6; Scp1 inh: -7.1

How did O=C(N/N=C/c1ccc(Br)s1)c1cccc([N+](=O)[O-])c1 do in these assays?
DSG3 Ab inh: 144.5; SUMO1-SIM PPI: 30.7; STEP inh: 94.3*; LMPTP block: 90.7*; Scp1 inh: 99.1*; Scp-1 conf: 76.4*; MG interference: -13.9; Scp-1 Tm shift: 1.0; STEP conf: 56.3*

What do the screens show for `CCN1CCN(C(=S)c2ccc(SC)cc2)CC1`?
DSG3 Ab inh: 113.6; SUMO1-SIM PPI: -1.1; STEP inh: 67.0*; LMPTP block: -0.3; Scp1 inh: -13.1; STEP conf: 6.5

Results for CC(=O)Nc1ccc(NC(=O)C(Cc2ccccc2)NC(=O)C2CCCCC2)cc1 (stereo not given) ?
DSG3 Ab inh: 80.4; SUMO1-SIM PPI: -2.1; STEP inh: 0.7; LMPTP block: 0.0; Scp1 inh: -7.6

How did Cc1ccc(/C=C2\SC(=S)N(CCCC(=O)Nc3cccc(C(=O)O)c3)C2=O)cc1 do in these assays?
DSG3 Ab inh: 117.0; SUMO1-SIM PPI: -10.2; STEP inh: 7.1; LMPTP block: 1.8; Scp1 inh: 40.0

Results for CCC1CCCCN1CCCNC(=O)CN1C(=O)c2cccnc2Oc2ccc(C)cc21 (stereo not given) ?
SUMO1-SIM PPI: -2.8; STEP inh: 0.4; LMPTP block: -2.6; Scp1 inh: -3.8

Results for COc1ccnc(N2CCN(c3ccc(Cl)cc3)CC2)c1C#N ?
DSG3 Ab inh: 99.9; SUMO1-SIM PPI: 0.5; STEP inh: -2.3; LMPTP block: 1.6; Scp1 inh: -5.6

What do the screens show for `N#C/C(=C\c1ccc(OC(=O)c2ccc(Br)s2)cc1)c1nc2ccccc2[nH]1`?
DSG3 Ab inh: 96.5; SUMO1-SIM PPI: 2.8; STEP inh: 56.6*; LMPTP block: 1.9; Scp1 inh: 100.8*; Scp-1 conf: 51.9*; MG interference: 0.1; Scp-1 Tm shift: 5.5*; STEP conf: 25.8

What do the screens show for `C=CCn1c(C)cc(C(=O)COC(=O)c2cncc(Br)c2)c1C`?
DSG3 Ab inh: 105.0; SUMO1-SIM PPI: 1.7; STEP inh: -1.8; LMPTP block: 1.0; Scp1 inh: -1.4

Results for CC(C)c1cc(Cn2c3ccccc3c(=O)n2C(C)Cn2cc(-c3ccccc3)nn2)on1 (stereo not given) ?
SUMO1-SIM PPI: 0.5; LMPTP block: -1.2
